Results gathered from unrelated publications.
Each line is one published result; the experiments were not run side by side.
Target: Serine/threonine-protein kinase tousled-like 2 (TLK2, Homo sapiens, UniProt Q86UE8)

Nc1ncnc2occ(-c3ccc(NC(=O)Nc4cc(C(F)(F)F)ccc4F)cc3)c12 — remaining signal (cell-free assay, inhibitor; 20 µM): 89%
Cc1cnc(NC2CCOCC2)nc1-n1cnc(C(=O)NC(CN)c2cc(F)cc(Cl)c2)c1 (stereo not drawn) — remaining activity (enzyme activity, inhibitor, radiometric; 1 µM): 100%
CC(C)(C)c1nc2c(s1)c1nc(N)ncc1c1ccc(NS(=O)(=O)c3c(F)cccc3F)c(F)c12 — remaining activity (enzyme activity, inhibitor, radiometric; 1 µM): 109%
Oc1cccc(-c2nc(N3CCOCC3)c3oc4ncccc4c3n2)c1 — remaining signal (cell-free assay; 0.5 µM): 102%
Cc1ccc(NC(=O)c2ccc(C)c(C(F)(F)F)c2)cc1C#Cc1nn(C2CCC(O)CC2)c2ncnc(N)c12 (stereo not drawn) — remaining signal (cell-free assay; 10 µM): 93%
CC(C)(O)[C@H]1CC[C@H](Nc2ccc3ncc(-c4cccc(C(F)(F)F)c4)n3n2)CC1 — remaining activity (enzyme activity, inhibitor; 1 µM): 103%
CNC(=O)Nc1ccc2c(c1)CC[C@@]21OC(=O)N(CC(=O)N(Cc2ccc(F)cc2)[C@@H](C)C(F)(F)F)C1=O — remaining binding (cell-free assay, competition with immobilised ligand; 1 µM): 100%
COc1cccc2c(NCc3ccccc3)nc(-n3c(N)nc4ccccc43)nc12 — inhibition (target engagement in cells, inhibitor, chemoproteomics; 20 mM): -7.5%
COc1cc2c(N3CCN(C(=O)Nc4ccc(OC(C)C)cc4)CC3)ncnc2cc1OCCCN1CCCCC1 — remaining signal (cell-free assay; 0.5 µM): 96.2%
CN1CC(Oc2cnc(C#N)cc2-c2ccn3nc(NC(=O)C4CC4)cc3c2)C1 — inhibition (enzyme activity, inhibitor; 1 µM): 1%
CCCS(=O)(=O)Nc1ccc(F)c(C(=O)c2c[nH]c3ncc(-c4ccc(Cl)cc4)cc23)c1F — inhibition (enzyme activity, inhibitor; 1 µM): < 10%
O=C(Nc1cccnn1)N1CC(C/C=C/c2cncc(Oc3ccc(C(F)(F)F)cn3)n2)C1 — remaining binding (cell-free assay, competition with immobilised ligand; 1 µM): 100%
Cc1sc(C(=O)NC2COC2)cc1-n1cc(NC(=O)Nc2c(F)cccc2Cl)cn1 — remaining activity (enzyme activity, inhibitor; 10 µM): 97.2%
C[C@@H](c1cccc(C#N)c1)n1cc(Cl)cc(C(N)=O)c1=N — remaining binding (cell-free assay, competition with immobilised ligand; 1 µM): 100%
COc1cc(Cl)c(C(=O)N[C@@H](CN[C@H]2CC[C@@H](N)CC2)Cc2ccc(C#N)cc2)cc1-c1ccc(CN[C@H](C)c2ccc(C)cc2)o1 — remaining activity (enzyme activity, inhibitor; 1 µM): 94%
CCCOc1ccc([C@H]2[C@H](C(=O)O)[C@@H](c3ccc4c(c3)OCO4)CN2CC(=O)Nc2c(CC)cccc2CC)cc1 — remaining binding (cell-free assay, competition with immobilised ligand; 1 µM): 94%
CNC(=O)c1cc(Oc2ccc(NC(=O)Nc3ccc(Cl)c(C(F)(F)F)c3)cc2)ccn1 — inhibition (enzyme activity, inhibitor; 10 µM): -1%
O=C(Nc1cnc(Oc2ccc(F)cc2)nc1)N1CCc2ncccc2[C@@H]1c1ccc(F)cc1 — remaining binding (cell-free assay, competition with immobilised ligand; 1 µM): 89%
Cc1ccc(C(=O)Nc2ccc(CN3CCN(C)CC3)c(C(F)(F)F)c2)cc1C#Cc1cnc2cccnn12 — remaining activity (enzyme activity, inhibitor; 23.5 nM): 100%
CCCCN(CCCC)C(=O)CN1C[C@@H](c2cc(OC)c3c(c2)OCO3)[C@H](C(=O)O)[C@H]1CC(C)(C)CCC — remaining binding (cell-free assay, competition with immobilised ligand; 1 µM): 100%
Cc1ccc(Nc2nccc(N(C)c3ccc4c(C)n(C)nc4c3)n2)cc1S(N)(=O)=O — remaining signal (cell-free assay, inhibitor; 0.5 µM): 85.6%
